ChEMBL document CHEMBL5107954, “Potency and metabolic stability: a molecular hybrid case in the design of novel PF74-like small molecules targeting HIV-1 capsid protein” (RSC Med Chem, 2021)

Tests used:
[1] = system: Human immunodeficiency virus 1; experiment: Binding affinity to HIV-1 capsid protein 121 expressed in Escherichia coli BL21 (DE3) cells assessed as change in melting temperature at 20 uM measured every 10 sec by RT-PCR based thermal shift assay
How it was run: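 Crosslinked hexameric CA A14C/E45C/W184A/M185A (CA121), purified protein at 7.5 μM in 50 mM sodium phosphate pH 8.0 with 1× Sypro Orange; compound 20 μM or DMSO control, 1% DMSO final. Heated 25 to 95 °C at 0.2 °C per 10 s in a real-time PCR instrument; fluorescence Ex 475–500, Em 520–590 nm. ΔTm is the hexamer melting point with compound minus DMSO control.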

[2] = Cytotoxicity against human TZM cells expressing GFP assessed as inhibition of cell growth incubated for 72 hrs by XTT assay; type: toxicity, cell-based
How it was run: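 TZM-GFP cells at 1 × 10^4 cells/well were exposed continuously to increasing compound concentrations for 72 h. Viable cells were read by XTT. CC50 came from a log(inhibitor) vs. normalized response, variable-slope curve fit. Run in duplicate, ≥2 independent experiments, mean ± SD.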

[3] = (§1) Antiviral activity against wild type HIV1 NL4-3 infected in human TZM cells expressing GFP assessed as inhibition of viral LTR-activated GFP expression preincubated with compound for 24 hrs followed by viral infection and measured after 48 hrs; type: functional, cell-based; conditions: Human immunodeficiency virus 1, NL4-3, TZM
How it was run: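 TZM-GFP cells at 1 × 10^4 cells/well were treated with increasing compound concentrations, then infected 24 h later with HIV-1 NL4-3 at MOI 0.1. After 48 h, GFP-positive cells were counted by imaging and compared with DMSO controls. EC50 came from a log(inhibitor) vs. normalized response, variable-slope fit. Run in duplicate, ≥2 independent experiments, mean ± SD.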

[4] = Metabolic stability in human liver microsomes assessed as half-life at 1 uM measured upto 15 mins in the presence of NADPH as co-factor by LC-MS/MS analysis; type: ADME, Microsome
[5] = Metabolic stability in mouse liver microsomes assessed as half-life at 1 uM measured upto 15 mins in the presence of NADPH as co-factor by LC-MS/MS analysis; type: ADME, Microsome
[6] = Metabolic stability in human liver microsomes assessed as half-life measured upto 60 mins in the presence of NADPH as co-factor by LC-MS/MS analysis; type: ADME, Microsome
[7] = as §1, with “Potency index, ratio of test compound EC50 to PF74 EC50 for antiviral” for “Antiviral”; type: functional, Human immunodeficiency virus 1; conditions: time 72 hrs

For `CN(C(=O)[C@H](Cc1ccccc1)NC(=O)CN1CCN(C(=O)c2ccccc2Br)CC1)c1ccc(Cl)cc1`, the ΔTm [1] was 0.7 °C, the CC50 at 72 h [2] was > 50 µM and the EC50 [3] was 20 µM.

`CN(C(=O)[C@H](Cc1ccccc1)NC(=O)CN1CCN(C(=O)c2cccc([N+](=O)[O-])c2)CC1=O)c1ccc(Cl)cc1` gave a half-life at 1 µM [4] of 2.6 min, a ΔTm [1] of 1.5 °C and a half-life at 1 µM [5] of 0.8 min. The CC50 at 72 h [2] was > 50 µM and the EC50 [3] was 9.3 µM.

With `CN(C(=O)[C@H](Cc1ccccc1)NC(=O)CN1CCN(C(=O)c2ccccc2Cl)CC1=O)c1ccc(Cl)cc1` the half-life at 1 µM [4] was 6.2 min, the ΔTm [1] was 1.5 °C and the half-life at 1 µM [5] was 1.1 min. For the same compound, the CC50 at 72 h [2] was > 50 µM and the EC50 [3] was 6.4 µM.

With `CN(C(=O)[C@H](Cc1ccccc1)NC(=O)Cn1ccc(C(F)(F)F)c(Oc2cc(Cl)cc(C(=O)O)c2)c1=O)c1ccc(Cl)cc1` the ΔTm [1] was 1.9 °C, the CC50 at 72 h [2] was > 50 µM and the EC50 [3] was > 20 µM.

In the case of `CN(C(=O)[C@H](Cc1ccccc1)NC(=O)CN1CCN(C(=O)c2ccc(O)cc2)CC1=O)c1ccc(Cl)cc1`, the ΔTm [1] is reported as 0.7 °C, the CC50 at 72 h [2] is reported as > 50 µM and the EC50 [3] is reported as > 20 µM.

In the case of `CN(C(=O)[C@H](Cc1ccccc1)NC(=O)CNC(=O)c1ccccc1)c1ccc(Cl)cc1`, the half-life [6] is reported as 36 min, the “Ratio EC50” value [7] is reported as 1.4 and the EC50 [3] is reported as 0.88 µM.

With `CN(C(=O)[C@H](Cc1ccccc1)NC(=O)CN1CCN(C(=O)c2ccc(C(F)(F)F)cc2)CC1=O)c1ccc(Cl)cc1` the ΔTm [1] was 0.5 °C, the CC50 at 72 h [2] was > 50 µM and the EC50 [3] was > 20 µM.

For `CN(C(=O)[C@H](Cc1ccccc1)NC(=O)CN1CCN(C(=O)c2c[nH]c3ccccc23)CC1=O)c1ccc(Cl)cc1`, the ΔTm [1] was 0.3 °C, the CC50 at 72 h [2] was > 50 µM and the EC50 [3] was > 20 µM.

`CN(C(=O)[C@H](Cc1ccccc1)NC(=O)CN1CCN(C(=O)c2ccccc2[N+](=O)[O-])CC1=O)c1ccc(Cl)cc1` gave a half-life at 1 µM [4] of 3.8 min, a ΔTm [1] of 2.6 °C and a half-life at 1 µM [5] of 0.9 min. The CC50 at 72 h [2] was > 50 µM and the EC50 [3] was 2.7 µM.

Compound `CN(C(=O)[C@H](Cc1ccccc1)NC(=O)CN1CCN(C(=O)c2ccccc2F)CC1=O)c1ccc(Cl)cc1` has a half-life at 1 µM [4] of 4.1 min, a ΔTm [1] of 1.6 °C and a half-life at 1 µM [5] of 0.9 min. The CC50 at 72 h [2] was > 50 µM and the EC50 [3] was 9.5 µM.

In the case of `CN(C(=O)[C@H](Cc1ccccc1)NC(=O)CN1CCNCC1=O)c1ccc(Cl)cc1`, the ΔTm [1] is reported as 0.1 °C, the CC50 at 72 h [2] is reported as > 50 µM and the EC50 [3] is reported as > 20 µM.

For `CN(C(=O)[C@H](Cc1ccccc1)NC(=O)CN1CCN(C(=O)c2cccc(N)c2)CC1=O)c1ccc(Cl)cc1`, the ΔTm [1] was 0.3 °C, the CC50 at 72 h [2] was > 50 µM and the EC50 [3] was > 20 µM.

In the case of `CN(C(=O)[C@H](Cc1ccccc1)NC(=O)CN1CCN(C(=O)c2ccccc2)CC1=O)c1ccc(Cl)cc1`, the ΔTm [1] is reported as 0.7 °C, the CC50 at 72 h [2] is reported as > 50 µM and the EC50 [3] is reported as > 20 µM.

With `CN(C(=O)[C@H](Cc1ccccc1)NC(=O)CN1CCN(C(=O)c2cccc(Cl)c2)CC1=O)c1ccc(Cl)cc1` the ΔTm [1] was 1 °C, the CC50 at 72 h [2] was > 50 µM and the EC50 [3] was 10.2 µM.

In the case of `CN(C(=O)[C@H](Cc1ccccc1)NC(=O)CN1CCN(C(=O)c2cccc(F)c2)CC1=O)c1ccc(Cl)cc1`, the ΔTm [1] is reported as 1.7 °C, the CC50 at 72 h [2] is reported as > 50 µM and the EC50 [3] is reported as 13.3 µM.

For `CN(C(=O)[C@H](Cc1ccccc1)NC(=O)CN1CCN(C(=O)c2cn[nH]c2)CC1=O)c1ccc(Cl)cc1`, the ΔTm [1] was 1.3 °C, the CC50 at 72 h [2] was > 50 µM and the EC50 [3] was > 20 µM.

For `CN(C(=O)[C@H](Cc1ccccc1)NC(=O)CN1CCN(C(=O)c2ccc(N)cc2)CC1=O)c1ccc(Cl)cc1`, the ΔTm [1] was 0.5 °C, the CC50 at 72 h [2] was > 50 µM and the EC50 [3] was > 20 µM.

For `CN(C(=O)[C@H](Cc1ccccc1)NC(=O)CN1CCN(C(=O)c2cccc(O)c2)CC1=O)c1ccc(Cl)cc1`, the ΔTm [1] was 0.8 °C, the CC50 at 72 h [2] was > 50 µM and the EC50 [3] was > 20 µM.

With `CN(C(=O)[C@H](Cc1ccccc1)NC(=O)CN1CCN(C(=O)c2ccccn2)CC1=O)c1ccc(Cl)cc1` the ΔTm [1] was 0.8 °C, the CC50 at 72 h [2] was > 50 µM and the EC50 [3] was 12.7 µM.

In the case of `CN(C(=O)[C@H](Cc1ccccc1)NC(=O)CN1CCN(C(=O)c2ccc(S(=O)(=O)F)cc2)CC1=O)c1ccc(Cl)cc1`, the ΔTm [1] is reported as 0.8 °C, the CC50 at 72 h [2] is reported as > 50 µM and the EC50 [3] is reported as > 20 µM.

With `CN(C(=O)[C@H](Cc1ccccc1)NC(=O)CN1CCN(C(=O)c2cccc(C#N)c2)CC1=O)c1ccc(Cl)cc1` the ΔTm [1] was 1.5 °C, the CC50 at 72 h [2] was > 50 µM and the EC50 [3] was 12.9 µM.

With `CN(C(=O)[C@H](Cc1ccccc1)NC(=O)CN1CCN(C(=O)c2ccncc2)CC1=O)c1ccc(Cl)cc1` the ΔTm [1] was 0.7 °C, the CC50 at 72 h [2] was > 50 µM and the EC50 [3] was 15.6 µM.

In the case of `CN(C(=O)[C@H](Cc1ccccc1)NC(=O)CN1CCN(C(=O)c2cccnc2)CC1=O)c1ccc(Cl)cc1`, the ΔTm [1] is reported as 0.7 °C, the CC50 at 72 h [2] is reported as > 50 µM and the EC50 [3] is reported as 12.5 µM.

With `CN(C(=O)[C@H](Cc1ccccc1)NC(=O)CN1CCN(C(=O)c2ccc(C#N)cc2)CC1=O)c1ccc(Cl)cc1` the ΔTm [1] was 1.7 °C, the CC50 at 72 h [2] was > 50 µM and the EC50 [3] was 11 µM.

For `CN(C(=O)[C@H](Cc1ccccc1)NC(=O)CN1CCN(C(=O)c2ccccc2C(F)(F)F)CC1=O)c1ccc(Cl)cc1`, the ΔTm [1] was 1.4 °C, the CC50 at 72 h [2] was > 50 µM and the EC50 [3] was 7.2 µM.

Work on `CN(C(=O)[C@H](Cc1ccccc1)NC(=O)CN1CCN(C(=O)c2ccccc2Br)CC1=O)c1ccc(Cl)cc1` yielded a half-life at 1 µM [4] of 7.9 min, a ΔTm [1] of 1.1 °C and a half-life at 1 µM [5] of 1.8 min. The CC50 at 72 h [2] was > 50 µM and the EC50 [3] was 3.8 µM.

For `CN(C(=O)[C@H](Cc1ccccc1)NC(=O)CN1CCN(C(=O)c2ccc([N+](=O)[O-])cc2)CC1=O)c1ccc(Cl)cc1`, the ΔTm [1] was 1.5 °C, the CC50 at 72 h [2] was > 50 µM and the EC50 [3] was > 20 µM.

With `CN(C(=O)[C@H](Cc1ccccc1)NC(=O)CN1CCN(C(=O)c2ccccc2N)CC1=O)c1ccc(Cl)cc1` the half-life at 1 µM [4] was 4.4 min, the ΔTm [1] was 0.7 °C and the half-life at 1 µM [5] was 1.3 min. For the same compound, the CC50 at 72 h [2] was > 50 µM and the EC50 [3] was 4.5 µM.

With `CN(C(=O)[C@H](Cc1ccccc1)NC(=O)CN1CCN(C(=O)c2cccc(C(F)(F)F)c2)CC1=O)c1ccc(Cl)cc1` the ΔTm [1] was 0.3 °C, the CC50 at 72 h [2] was > 50 µM and the EC50 [3] was > 20 µM.

Work on `CN(C(=O)[C@H](Cc1ccccc1)NC(=O)CN1CCN(C(=O)c2ccc(Cl)cc2)CC1=O)c1ccc(Cl)cc1` yielded a half-life at 1 µM [4] of 7.5 min, a ΔTm [1] of 1.3 °C and a half-life at 1 µM [5] of 1.3 min. The CC50 at 72 h [2] was > 50 µM and the EC50 [3] was 9.2 µM.

With `CN(C(=O)[C@H](Cc1ccccc1)NC(=O)CN1CCN(C(=O)c2ccccc2C#N)CC1=O)c1ccc(Cl)cc1` the ΔTm [1] was 2.1 °C, the CC50 at 72 h [2] was > 50 µM and the EC50 [3] was 7.5 µM.

For `CN(C(=O)[C@H](Cc1ccccc1)NC(=O)CN1CCN(C(=O)c2ccc(Br)cc2)CC1=O)c1ccc(Cl)cc1`, the ΔTm [1] was 0.8 °C, the CC50 at 72 h [2] was > 50 µM and the EC50 [3] was 10.2 µM.

`CN(C(=O)[C@H](Cc1ccccc1)NC(=O)CN1CCN(C(=O)c2cccc(Cl)n2)CC1=O)c1ccc(Cl)cc1` gave a half-life at 1 µM [4] of 3.6 min, a ΔTm [1] of 1.1 °C and a half-life at 1 µM [5] of 1 min. The CC50 at 72 h [2] was > 50 µM and the EC50 [3] was 7.7 µM.

For `CN(C(=O)[C@H](Cc1ccccc1)NC(=O)CN1CCN(C(=O)c2cccc(S(=O)(=O)F)c2)CC1=O)c1ccc(Cl)cc1`, the ΔTm [1] was 1.1 °C, the CC50 at 72 h [2] was > 50 µM and the EC50 [3] was > 20 µM.

For `CN(C(=O)[C@H](Cc1ccccc1)NC(=O)CN1CCN(C(=O)c2ccc(F)cc2)CC1=O)c1ccc(Cl)cc1`, the ΔTm [1] was 1.3 °C, the CC50 at 72 h [2] was > 50 µM and the EC50 [3] was 11.5 µM.

For `Cc1[nH]c2ccccc2c1CC(=O)N[C@@H](Cc1ccccc1)C(=O)N(C)c1ccccc1`, the ΔTm [1] was 6.9 °C and the CC50 at 72 h [2] was > 50 µM.

With `CN(C(=O)[C@H](Cc1ccccc1)NC(=O)CN1CCN(C(=O)c2cccc(Br)c2)CC1=O)c1ccc(Cl)cc1` the half-life at 1 µM [4] was 4.8 min, the ΔTm [1] was 1.1 °C and the half-life at 1 µM [5] was 1.4 min. The CC50 at 72 h [2] was > 50 µM and the EC50 [3] was 9 µM.

Compound `CN(C(=O)[C@H](Cc1ccccc1)NC(=O)COn1nnc2cccnc21)c1ccc(Cl)cc1` has a half-life at 1 µM [4] of 0.8 min, a ΔTm [1] of 1 °C and a half-life at 1 µM [5] of 0.5 min. The CC50 at 72 h [2] was > 50 µM and the EC50 [3] was 5.2 µM.

With `CN(C(=O)[C@H](Cc1ccccc1)NC(=O)CN1CCN(C(=O)c2ccccc2O)CC1=O)c1ccc(Cl)cc1` the ΔTm [1] was 0.8 °C, the CC50 at 72 h [2] was > 50 µM and the EC50 [3] was > 20 µM.
